Published values gathered from unrelated publications.
Protocols differ between the studies behind these lines.

The AUC(0-inf) of `COCC(=O)N1CCc2[nH]c3c(Cl)c(Cl)ccc3c2[C@@H]1C` is reported as 3.28 µM·h (C57BL/6 mouse, blood; intravenous, 1 mg/kg).
With `NCc1ccc(-c2nn(Cc3ccncc3)c3ccccc23)o1` the AUC(0-t) was 5240 ng·h/mL (male CD-1 mouse, plasma; intraperitoneal, 30 mg/kg).
With `CO[C@H]1/C=C/O[C@@]2(C)Oc3c(C)c(O)c4c(c3C2=O)C2=NC3(CCN(CC(C)C)CC3)NC2=C(NC(=O)/C(C)=C\C=C\[C@H](C)[C@H](O)[C@@H](C)[C@@H](O)[C@@H](C)[C@H](OC(C)=O)[C@@H]1C)C4=O` the AUC was 8070 ng·h/mL (female CD-1 mouse, plasma; intravenous, 5 mg/kg).
`CN(C)C(=O)c1cc2cnc(Nc3ccc(-c4ccc5c(=O)cc(N6CCOCC6)oc5c4)cc3)nc2n1C1CCCC1.Cl` gave an AUC(0-inf) of 2790 ng·h/mL (BALB/c mouse, plasma; intravenous, 2 mg/kg).
`OCc1ccc(-c2nn(Cc3ccccc3)c3ccccc23)o1` has an AUC(0-t) of 218 ng·h/mL (male CD-1 mouse, plasma; oral, 10 mg/kg).
`CCOC(=O)c1c(NC(=O)CNC(C)C)sc2c1CCCCC2` gave an AUC(0-inf) of 19300 ng·h/mL (male mouse, plasma; intraperitoneal, 100 mg/kg, single dose).
`COc1cccc2c(N3CCC(CCP(=O)(O)O)CC3)ncnc12` gave an AUC(0-inf) of 751 ng·h/mL (female C57BL/6 mouse, brain; subcutaneous, 50 mg/kg).
With `Cc1nc2ccc(OCc3ccc(C(F)(F)F)cc3)cc2[nH]1` the AUC(0-inf) was 3800 ng·h/mL (male BALB/c mouse, plasma; intravenous, 1 mg/kg).
The AUC(0-inf) of `NCc1cc2c(cc1F)C(=O)N(C1CCC(=O)NC1=O)C2` (centres unmarked) is reported as 262 ng·h/mL (male CD-1 mouse, plasma; oral, 10 mg/kg).
`O=C1CCC(N2Cc3cc(C4CCN(Cc5ccccc5)CC4)ccc3C2=O)C(=O)N1` (centres unmarked) gave an AUC(0-inf) of 355 ng·h/mL (male CD-1 mouse, plasma; intravenous, 1 mg/kg).
With `OCc1nc2ccc(NCc3ccc(C(F)(F)F)cc3)cc2[nH]1` the AUC(0-inf) was 482 ng·h/mL (male BALB/c mouse, plasma; intravenous, 1 mg/kg).
For `CC(C)[C@@H](CS(=O)(=O)C(C)C)N1C(=O)[C@@](C)(CC(=O)O)C[C@H](c2cccc(Cl)c2)[C@H]1c1ccc(Cl)cc1`, the AUC(0-inf) was 172 ng·h/mL (FVB mouse, brain; intravenous, 20 mg/kg, single dose).
`CCn1c(=O)c(-c2cc(NC(=O)Nc3ccccc3)c(F)cc2Br)cc2cnc(NC)cc21` gave an AUC of 2310 ng·h/mL (male mouse, plasma; oral, 15 mg/kg, single dose).
The AUC(0-inf) of `C[C@@H]1COCCN1c1cc(=O)n2c(n1)N(Cc1cncc(Cl)c1)[C@H](C(F)(F)F)CC2` is reported as 3280 ng·h/mL (C57BL/6 mouse, plasma; intraperitoneal, 10 mg/kg, single dose).
